ChEMBL document CHEMBL1157791, “Discovery of GSK1070916, a potent and selective inhibitor of Aurora B/C kinase” (J Med Chem, 2010)
Active and inactive are the calls of the source. No cut-off for these calls is given here.

How the values were obtained:
[1] = target: T1, Aurora kinase C (Homo sapiens, UniProt Q9UQB9); assay: Competitive inhibition of Aurora C ATP binding site
T1 sequence (Q9UQB9 whole entry): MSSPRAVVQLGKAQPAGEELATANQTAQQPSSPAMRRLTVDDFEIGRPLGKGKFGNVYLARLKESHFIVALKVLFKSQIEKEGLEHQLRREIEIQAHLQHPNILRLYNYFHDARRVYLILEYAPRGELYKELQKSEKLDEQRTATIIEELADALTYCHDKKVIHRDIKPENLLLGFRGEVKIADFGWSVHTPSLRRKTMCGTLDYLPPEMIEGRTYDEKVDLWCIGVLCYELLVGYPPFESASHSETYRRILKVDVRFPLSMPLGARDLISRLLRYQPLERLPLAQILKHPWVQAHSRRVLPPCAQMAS

[2] = target: T2, Aurora kinase C (Homo sapiens) (UniProt Q9UQB9); assay: Inhibition of human Aurora C assessed as dissociation half life by rapid dilution method
T2 sequence (whole entry): T1 sequence (Q9UQB9 whole entry)

[3] = target: T1, Aurora kinase C; assay: Competitive inhibition of human Aurora C ATP binding site
[4] = target: T3, Cytochrome P450 1A2 (Homo sapiens, UniProt P05177); assay: Inhibition of CYP1A2 in human liver microsomes using phenacetin as substrate; assay type: ADME, Microsome
T3 sequence (P05177 whole entry): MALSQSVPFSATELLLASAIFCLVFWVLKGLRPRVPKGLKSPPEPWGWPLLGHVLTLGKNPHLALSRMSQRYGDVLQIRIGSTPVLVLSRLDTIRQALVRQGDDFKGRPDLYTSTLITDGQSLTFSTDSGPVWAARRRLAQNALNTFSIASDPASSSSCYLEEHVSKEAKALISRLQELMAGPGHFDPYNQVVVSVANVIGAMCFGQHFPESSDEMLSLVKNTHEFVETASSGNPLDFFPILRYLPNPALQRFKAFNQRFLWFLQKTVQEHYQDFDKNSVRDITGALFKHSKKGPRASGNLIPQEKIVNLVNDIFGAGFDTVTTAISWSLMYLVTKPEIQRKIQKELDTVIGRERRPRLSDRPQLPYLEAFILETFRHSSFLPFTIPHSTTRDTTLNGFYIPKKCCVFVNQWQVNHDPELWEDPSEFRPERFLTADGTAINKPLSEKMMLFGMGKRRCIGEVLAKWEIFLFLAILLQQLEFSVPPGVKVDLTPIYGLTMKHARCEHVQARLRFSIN
Summary of the method: (§1)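 Human liver microsome incubations with a selective probe substrate for each CYP isozyme. Product formation was read by LC/MS/MS. Activity with compound was normalized to activity without compound and expressed as percent of control activity.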

[5] = target: T4, Cytochrome P450 2C9 (Homo sapiens, UniProt P11712); assay: Inhibition of CYP2C9 in human liver microsomes using diclofenac as substrate; assay type: ADME, Microsome; summary of the method: as §1
[6] = target: Cytochrome P450 2C19 (Homo sapiens, UniProt P33261); assay: Inhibition of CYP2C19 in human liver microsomes using S-mephenytoin as substrate; assay type: ADME, Microsome
Summary of the method: (§2)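 Human liver microsomes were incubated with a selective probe substrate for each CYP isozyme across a compound concentration series. Product formation was monitored by LC/MS/MS. Activity was normalized to the no-compound control, expressed as percent of control activity, and used to generate an IC50.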

[7] = target: T5, Cytochrome P450 2D6 (Homo sapiens, UniProt P10635); assay: Inhibition of CYP2D6 in human liver microsomes using bufuralol as substrate; assay type: ADME, Microsome; summary of the method: as §2
[8] = target: Cytochrome P450 3A4 (Homo sapiens, UniProt P08684); assay: Inhibition of CYP3A4 in human liver microsomes using midazolam as substrate; assay type: ADME, Microsome; summary of the method: as §2
[9] = Blood clearance in mouse at 2 mg/kg, iv administered as single dose; assay type: ADME, organism-based; set-up: dose 2 mg/kg, route intravenous; conditions: whole blood
Summary of the method: (§3)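 Conscious mice received a single intravenous dose. Blood clearance, dose-normalized AUC(0-∞) and steady-state volume of distribution were derived from the profile.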

[10] = test system: Mus musculus; assay: Dose normalized AUC (0 to infinity) in mouse at 2 mg/kg, iv administered as single dose; assay type: ADME, organism-based; set-up: time infinity, dose 2 mg/kg, route intravenous; conditions: in vivo; summary of the method: as §3
[11] = Volume of distribution at steady state in mouse at 2 mg/kg, iv administered as single dose; assay type: ADME, organism-based; set-up: dose 2 mg/kg, route intravenous; conditions: in vivo, read-out: Vdss; summary of the method: as §3
[12] = Mean residence time in mouse at 2 mg/kg, iv administered as single dose; assay type: ADME, organism-based; set-up: dose 2 mg/kg, route intravenous; conditions: in vivo
[13] = Solubility at pH 4; assay type: physicochemical; conditions: buffer
[14] = test system: Mus musculus; assay: Inhibition of histone H3 phosphorylation in ip dosed mouse xenografted with human COLO205 cells after 30 hrs; assay type: functional, organism-based; conditions: COLO 205
Summary of the method: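 Mice bearing advanced Colo205 tumors were treated intraperitoneally at several doses. Tumor phospho-histone H3 (Ser10) was measured by ELISA 30 h post dose and expressed as percent inhibition relative to control.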

[15] = test system: HL-60; assay: Antitumor activity against human HL60 cells xenografted in nude mouse assessed as complete tumor regression at 75 mg/kg, ip QD for 5 days and for 2 cycles; assay type: functional, organism-based; set-up: dose 75 mg/kg
Summary of the method: (§4)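 Subcutaneous HL-60 xenografts in nude mice. Dosing was intraperitoneal, once daily for five days, repeated for two cycles (qdx5 ×2), at 75 or 100 mg kg-1. Untreated mice served as controls. Tumors were followed for regression and for regrowth up to 51 days after the last dose.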

[16] = test system: HL-60; assay: Antitumor activity against human HL60 cells xenografted in nude mouse assessed as complete tumor regression at 100 mg/kg, ip QD for 5 days and for 2 cycles; assay type: functional, organism-based; set-up: dose 100 mg/kg; summary of the method: as §4
[17] = test system: HL-60; assay: Antitumor activity against human HL60 cells xenografted in nude mouse assessed as complete suppression of tumor regrowth at 100 mg/kg, ip QD for 5 days and for 2 cycles measured on day 51 post last dose; assay type: functional, organism-based; set-up: dose 100 mg/kg; summary of the method: as §4
[18] = target: T6, Aurora kinase B (Homo sapiens, UniProt Q96GD4); assay: Inhibition of human Aurora B by in vitro inhibition assay
[19] = Permeability by PAMPA; assay type: ADME; conditions: read-out: permeability
[20] = target: T7, Aurora kinase A (Homo sapiens, UniProt O14965); assay: Inhibition of human Aurora A
T7 sequence (O14965 whole entry): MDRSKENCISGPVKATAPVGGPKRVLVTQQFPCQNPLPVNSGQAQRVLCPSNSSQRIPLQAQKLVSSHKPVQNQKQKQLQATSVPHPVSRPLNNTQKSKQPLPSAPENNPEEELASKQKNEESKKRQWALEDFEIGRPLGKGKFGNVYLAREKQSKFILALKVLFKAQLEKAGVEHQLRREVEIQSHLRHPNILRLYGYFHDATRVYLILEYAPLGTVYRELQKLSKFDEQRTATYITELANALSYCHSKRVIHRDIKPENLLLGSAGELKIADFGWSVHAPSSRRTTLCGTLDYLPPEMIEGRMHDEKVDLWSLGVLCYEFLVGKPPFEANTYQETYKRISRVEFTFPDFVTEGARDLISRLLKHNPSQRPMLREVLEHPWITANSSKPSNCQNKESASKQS

[21] = test system: A549; assay: Antiproliferative activity against human A549 cells after 6 to 7 days by celltiter-glo luminescence assay in absence of 70% human serum albumin; assay type: functional, cell-based
[22] = target: Hepatocyte growth factor receptor (Homo sapiens, UniProt P08581); assay: Inhibition of MET
[23] = target: Insulin-like growth factor 1 receptor (Homo sapiens, UniProt P08069); assay: Inhibition of IGF1R
Summary of the method: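 Part of a 328 human protein and lipid kinase selectivity panel run as in vitro activity or binding assays.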

[24] = target: T6, Aurora kinase B; assay: Inhibition of human Aurora B assessed as residence time by rapid dilution method
[25] = Plasma clearance in iv dosed rat; assay type: ADME, organism-based
[26] = Half life in iv dosed rat; assay type: ADME, organism-based; conditions: in vivo
[27] = Volume of distribution at steady state in iv dosed rat; assay type: ADME, organism-based; conditions: in vivo, read-out: Vdss
[28] = target: T4, Cytochrome P450 2C9; assay: Inhibition of CYP2C9; assay type: ADME
[29] = target: T5, Cytochrome P450 2D6; assay: Inhibition of CYP2D6; assay type: ADME
Summary of the method: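 Human liver microsomes incubated with a selective probe substrate for each CYP isozyme, with and without test compound. Metabolite formation quantified by LC/MS/MS. Activity with compound normalized to activity without compound and expressed as percent of control. IC50 derived from the concentration response.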

T4 sequence (P11712 whole entry): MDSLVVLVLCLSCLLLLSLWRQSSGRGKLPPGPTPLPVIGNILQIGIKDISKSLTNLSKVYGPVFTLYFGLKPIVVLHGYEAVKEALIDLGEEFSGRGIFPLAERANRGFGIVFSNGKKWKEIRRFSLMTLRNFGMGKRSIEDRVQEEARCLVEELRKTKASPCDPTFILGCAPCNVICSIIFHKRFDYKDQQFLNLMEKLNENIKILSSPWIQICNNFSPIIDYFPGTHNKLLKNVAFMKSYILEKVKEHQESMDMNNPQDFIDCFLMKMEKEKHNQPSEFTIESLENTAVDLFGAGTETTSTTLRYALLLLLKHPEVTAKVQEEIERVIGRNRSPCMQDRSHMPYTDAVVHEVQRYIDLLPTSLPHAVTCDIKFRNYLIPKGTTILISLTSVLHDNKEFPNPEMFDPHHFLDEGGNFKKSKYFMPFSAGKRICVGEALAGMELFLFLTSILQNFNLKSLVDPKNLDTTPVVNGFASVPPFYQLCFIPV
T6 sequence (Q96GD4 whole entry): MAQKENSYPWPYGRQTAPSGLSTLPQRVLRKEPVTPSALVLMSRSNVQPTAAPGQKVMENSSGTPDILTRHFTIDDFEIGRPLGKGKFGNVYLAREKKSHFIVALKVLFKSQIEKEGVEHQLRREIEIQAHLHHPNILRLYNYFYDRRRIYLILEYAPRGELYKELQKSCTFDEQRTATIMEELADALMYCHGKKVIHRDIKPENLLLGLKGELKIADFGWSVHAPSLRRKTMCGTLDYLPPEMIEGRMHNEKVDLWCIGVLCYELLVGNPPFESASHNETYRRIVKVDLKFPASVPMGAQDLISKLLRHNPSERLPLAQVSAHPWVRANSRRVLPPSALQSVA
T5 sequence (P10635 whole entry): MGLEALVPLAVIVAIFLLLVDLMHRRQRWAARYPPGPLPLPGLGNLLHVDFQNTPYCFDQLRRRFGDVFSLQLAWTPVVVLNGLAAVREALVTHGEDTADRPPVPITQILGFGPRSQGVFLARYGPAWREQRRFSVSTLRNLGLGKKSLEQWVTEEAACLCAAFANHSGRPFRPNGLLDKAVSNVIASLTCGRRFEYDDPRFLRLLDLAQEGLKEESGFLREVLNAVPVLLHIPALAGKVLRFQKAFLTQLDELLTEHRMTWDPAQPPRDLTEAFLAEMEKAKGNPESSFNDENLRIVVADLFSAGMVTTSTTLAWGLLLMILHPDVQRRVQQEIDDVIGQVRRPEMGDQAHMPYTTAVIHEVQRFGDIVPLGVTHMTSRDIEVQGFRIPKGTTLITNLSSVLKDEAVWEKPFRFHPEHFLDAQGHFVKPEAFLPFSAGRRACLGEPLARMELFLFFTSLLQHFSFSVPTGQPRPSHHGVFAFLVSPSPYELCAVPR
Chain of Cytochrome P450 3A4 (P08684 whole entry): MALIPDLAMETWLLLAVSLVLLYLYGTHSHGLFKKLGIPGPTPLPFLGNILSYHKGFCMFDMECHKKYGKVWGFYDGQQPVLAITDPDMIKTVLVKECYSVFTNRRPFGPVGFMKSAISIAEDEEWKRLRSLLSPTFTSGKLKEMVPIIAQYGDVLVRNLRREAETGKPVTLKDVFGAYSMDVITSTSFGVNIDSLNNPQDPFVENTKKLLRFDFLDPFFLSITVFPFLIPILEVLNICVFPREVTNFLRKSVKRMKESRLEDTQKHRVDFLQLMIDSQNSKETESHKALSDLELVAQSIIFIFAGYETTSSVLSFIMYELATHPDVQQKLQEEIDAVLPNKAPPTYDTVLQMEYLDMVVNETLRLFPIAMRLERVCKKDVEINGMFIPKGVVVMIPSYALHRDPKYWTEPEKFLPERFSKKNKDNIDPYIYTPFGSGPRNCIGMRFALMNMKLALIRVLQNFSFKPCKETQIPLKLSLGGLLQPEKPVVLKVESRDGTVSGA
Chain of Cytochrome P450 2C19 (P33261 whole entry): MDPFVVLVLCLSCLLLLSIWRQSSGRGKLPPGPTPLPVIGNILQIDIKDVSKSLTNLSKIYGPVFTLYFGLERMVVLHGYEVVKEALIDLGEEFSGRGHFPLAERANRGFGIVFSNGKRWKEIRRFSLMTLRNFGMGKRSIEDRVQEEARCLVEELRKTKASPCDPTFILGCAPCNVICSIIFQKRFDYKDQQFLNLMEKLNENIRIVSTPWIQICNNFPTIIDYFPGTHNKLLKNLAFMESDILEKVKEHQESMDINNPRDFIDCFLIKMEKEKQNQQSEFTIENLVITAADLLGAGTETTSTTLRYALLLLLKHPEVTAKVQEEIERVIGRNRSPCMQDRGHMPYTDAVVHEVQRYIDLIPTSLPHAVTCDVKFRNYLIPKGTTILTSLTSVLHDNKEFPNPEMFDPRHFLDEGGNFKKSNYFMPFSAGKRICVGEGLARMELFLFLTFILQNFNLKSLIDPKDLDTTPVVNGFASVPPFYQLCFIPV
Chain of Insulin-like growth factor 1 receptor (P08069 31-736 limits assumed): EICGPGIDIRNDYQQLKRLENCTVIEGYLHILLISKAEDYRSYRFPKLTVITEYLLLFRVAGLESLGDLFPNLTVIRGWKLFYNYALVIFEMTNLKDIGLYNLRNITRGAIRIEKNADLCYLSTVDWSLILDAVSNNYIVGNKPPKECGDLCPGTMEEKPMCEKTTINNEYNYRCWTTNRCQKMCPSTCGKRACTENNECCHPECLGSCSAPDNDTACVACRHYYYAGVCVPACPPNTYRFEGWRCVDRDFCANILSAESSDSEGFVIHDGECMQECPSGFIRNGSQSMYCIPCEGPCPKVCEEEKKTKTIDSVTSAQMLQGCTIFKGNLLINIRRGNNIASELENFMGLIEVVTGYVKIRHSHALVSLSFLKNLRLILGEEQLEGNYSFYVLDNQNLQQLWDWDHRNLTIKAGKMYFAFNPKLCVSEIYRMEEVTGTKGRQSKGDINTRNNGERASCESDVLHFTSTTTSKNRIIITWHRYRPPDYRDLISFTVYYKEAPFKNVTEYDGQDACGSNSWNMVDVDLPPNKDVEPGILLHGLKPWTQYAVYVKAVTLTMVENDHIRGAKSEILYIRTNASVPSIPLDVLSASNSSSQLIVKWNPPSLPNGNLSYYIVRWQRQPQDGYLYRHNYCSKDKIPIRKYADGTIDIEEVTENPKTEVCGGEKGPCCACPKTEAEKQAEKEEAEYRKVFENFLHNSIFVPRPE
Chain of Insulin-like growth factor 1 receptor (P08069 741-1367 limits assumed): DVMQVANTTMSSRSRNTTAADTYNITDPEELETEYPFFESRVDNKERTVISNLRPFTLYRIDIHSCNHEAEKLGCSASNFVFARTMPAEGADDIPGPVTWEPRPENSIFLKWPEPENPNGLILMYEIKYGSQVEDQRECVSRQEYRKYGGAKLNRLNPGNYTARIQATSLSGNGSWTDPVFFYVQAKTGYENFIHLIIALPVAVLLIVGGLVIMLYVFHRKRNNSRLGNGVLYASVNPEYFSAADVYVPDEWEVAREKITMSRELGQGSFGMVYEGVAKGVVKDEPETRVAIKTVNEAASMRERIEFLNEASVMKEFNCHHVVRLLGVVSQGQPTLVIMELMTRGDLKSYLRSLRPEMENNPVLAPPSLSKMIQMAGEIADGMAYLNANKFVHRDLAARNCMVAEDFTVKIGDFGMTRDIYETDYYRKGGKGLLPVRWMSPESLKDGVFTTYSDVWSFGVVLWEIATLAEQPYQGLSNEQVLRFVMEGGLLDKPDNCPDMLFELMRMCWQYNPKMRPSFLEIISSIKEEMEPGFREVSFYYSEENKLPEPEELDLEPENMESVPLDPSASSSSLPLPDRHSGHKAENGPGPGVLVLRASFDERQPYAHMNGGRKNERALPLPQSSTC
Chain of Hepatocyte growth factor receptor (P08581 whole entry): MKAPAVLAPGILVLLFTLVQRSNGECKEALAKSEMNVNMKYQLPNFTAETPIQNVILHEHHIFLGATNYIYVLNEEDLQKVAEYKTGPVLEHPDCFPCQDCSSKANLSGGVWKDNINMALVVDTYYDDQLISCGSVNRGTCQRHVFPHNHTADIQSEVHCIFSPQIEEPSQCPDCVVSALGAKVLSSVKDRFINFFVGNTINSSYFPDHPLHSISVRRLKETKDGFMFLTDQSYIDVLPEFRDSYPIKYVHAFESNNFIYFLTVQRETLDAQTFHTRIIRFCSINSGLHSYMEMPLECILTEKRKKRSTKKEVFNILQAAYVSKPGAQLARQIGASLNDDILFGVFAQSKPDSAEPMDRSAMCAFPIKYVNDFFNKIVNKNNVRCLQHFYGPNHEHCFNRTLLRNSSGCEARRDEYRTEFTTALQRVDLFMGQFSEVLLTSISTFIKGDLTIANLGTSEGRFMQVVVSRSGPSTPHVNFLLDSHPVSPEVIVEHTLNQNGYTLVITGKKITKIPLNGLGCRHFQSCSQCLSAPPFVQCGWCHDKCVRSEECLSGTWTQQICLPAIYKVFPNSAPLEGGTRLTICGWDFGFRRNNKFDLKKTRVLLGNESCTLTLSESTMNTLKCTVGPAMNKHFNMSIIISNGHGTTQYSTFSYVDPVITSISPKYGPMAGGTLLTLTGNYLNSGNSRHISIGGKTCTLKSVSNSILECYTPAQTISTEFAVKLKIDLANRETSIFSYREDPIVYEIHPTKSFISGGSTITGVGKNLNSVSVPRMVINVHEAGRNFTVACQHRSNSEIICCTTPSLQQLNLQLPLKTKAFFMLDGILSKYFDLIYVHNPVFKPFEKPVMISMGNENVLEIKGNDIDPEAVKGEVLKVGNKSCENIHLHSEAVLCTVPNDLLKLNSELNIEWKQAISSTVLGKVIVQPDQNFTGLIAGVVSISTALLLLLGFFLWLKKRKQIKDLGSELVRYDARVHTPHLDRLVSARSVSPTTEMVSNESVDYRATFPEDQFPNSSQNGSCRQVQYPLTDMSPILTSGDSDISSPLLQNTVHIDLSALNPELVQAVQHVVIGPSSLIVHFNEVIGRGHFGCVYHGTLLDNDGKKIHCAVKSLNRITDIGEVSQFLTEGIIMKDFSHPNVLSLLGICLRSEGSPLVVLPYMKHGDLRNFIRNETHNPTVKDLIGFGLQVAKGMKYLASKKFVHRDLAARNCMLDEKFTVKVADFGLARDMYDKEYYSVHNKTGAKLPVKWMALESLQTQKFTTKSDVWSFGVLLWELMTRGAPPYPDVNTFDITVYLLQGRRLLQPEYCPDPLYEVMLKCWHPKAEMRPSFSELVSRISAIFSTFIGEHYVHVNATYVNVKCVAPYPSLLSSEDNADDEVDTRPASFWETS

Structure (SMILES): CCn1cc(-c2ccnc3[nH]c(-c4cccc(CN(C)C)c4)cc23)c(-c2ccc(NC(=O)N(C)C)cc2)n1 [GSK-1070916]
- IC50 [1]: 6.5 nM
- Ki [1]: 1.5 nM
- Activity [2]: 270 min
- Ki [3]: 1.5 nM
- IC50 [4]: > 33000 nM
- IC50 [5]: 38000 nM
- IC50 [6]: 81000 nM
- IC50 [7]: 12000 nM
- inhibition (INH) [8]: Not Active
- clearance [9]: 49.4 mL/min/kg
- AUC [10]: 345 ng·h/mL/mg/kg
- Vd [11]: 0.8 L/kg
- MRT [12]: 18 min
- solubility [13]: > 10000 µg/mL
- inhibition [14]: Dose-dependent effect
- inhibition [15]: Active
- inhibition [16]: Active
- inhibition [17]: Active
- IC50 [18]: 5 nM

Structure (SMILES): CCn1cc(-c2ccnc3[nH]ccc23)c(-c2ccc(NC(=O)Nc3ccccc3)cc2)n1
- Papp [19]: 17 ×10⁻⁶ cm/s
- IC50 [20]: 631 nM
- EC50 [21]: 79 nM
- IC50 [22]: 316 nM
- IC50 [23]: 158 nM
- TIME [24]: 0.128 h
- clearance [25]: 128 mL/min/kg
- half-life [26]: 12 min
- Vd [27]: 1.7 L/kg
- IC50 [28]: < 100 nM
- IC50 [29]: < 100 nM
